Structures can show the parent of a compound that is named as a salt.
Legend:
Bel7402/5-FU [1] = test: Antiproliferative activity against human Bel7402/5-FU incubated for 72 hrs by MTT assay; assay type: functional, cell-based
In short: (§1)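 Bel-7402 and its 5-FU-resistant subline were kept in RPMI-1640 with 10% FBS and 1% penicillin/streptomycin at 37 °C under 5% CO2. Cells were seeded at 5000 per well and left for 12 h, then exposed to a concentration series for 72 h. MTT stock (5 mg/mL) was added for 4 h and the product dissolved in DMSO. OD was read at 570 nm and IC50 obtained by curve fitting.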

Bel-7402 = test: Antiproliferative activity against human Bel7402 incubated for 72 hrs by MTT assay; assay type: functional, cell-based; settings: Bel-7402, 72 h; in short: as §1
Bel7402/5-FU [2] = test: Induction of apoptosis in human Bel7402/5-FU assessed as viable cells at 5 uM incubated for 48 hrs by annexinV-FITC/propidium iodide staining based flow cytometry (reference value: 96.9 %)
Bel7402/5-FU [3] = test: Induction of apoptosis in human Bel7402/5-FU assessed as late apoptotic cells at 5 uM incubated for 48 hrs by annexinV-FITC/propidium iodide staining based flow cytometry (reference value: 0.945 %)
Bel7402/5-FU [4] = test: Induction of apoptosis in human Bel7402/5-FU assessed as early apoptotic cells at 5 uM incubated for 48 hrs by annexinV-FITC/propidium iodide staining based flow cytometry (reference value: 20.1 %)
Bel7402/5-FU [5] = test: Induction of apoptosis in human Bel7402/5-FU assessed as necrotic cells at 5 uM incubated for 48 hrs by annexinV-FITC/propidium iodide staining based flow cytometry (reference value: 0.157 %)
[6] = Oral bioavailability in canine at 100 mg/kg; assay type: ADME, organism-based, Canis lupus familiaris; settings: dog, in vivo
[7] = Oral bioavailability in mouse at 100 mg/kg; assay type: ADME, organism-based; settings: in vivo

Question: Which IC50 (Bel7402/5-FU [1]) does the source give for `C=C1C(=O)O[C@H]2[C@H]1CC/C(COC(=O)CCC(=O)N1CCN(C(=O)Cn3cc(F)c(=O)[nH]c3=O)CC1)=C\CC[C@@]1(C)O[C@@H]21` here?
Answer: > 20 µM

Question: And the IC50 (Bel-7402)?
Answer: > 20 µM

Question: Which results are given for `C=C1C(=O)O[C@H]2[C@H]1CC/C(COC(=O)CCC(=O)NCCCCCCNC(=O)Cn1cc(F)c(=O)n(Cc3ccccc3)c1=O)=C\CC[C@@]1(C)O[C@@H]21`?
Answer: IC50 (Bel7402/5-FU [1]): 16.2 µM; IC50 (Bel-7402): 18.3 µM

Question: With `C=C1C(=O)O[C@H]2[C@H]1CC/C(COC(=O)Cn1cc(F)c(=O)n(Cc3c(F)cccc3F)c1=O)=C\CC[C@@]1(C)O[C@@H]21` as the molecule, how does the IC50 (Bel7402/5-FU [1]) read?
Answer: 4.98 µM

Question: And the IC50 (Bel-7402)?
Answer: 4.5 µM

Question: With `C=C1C(=O)O[C@H]2[C@H]1CC/C(COC(=O)Cn1cc(F)c(=O)n(C)c1=O)=C\CC[C@@]1(C)O[C@@H]21` as the molecule, how does the IC50 (Bel7402/5-FU [1]) read?
Answer: 11.7 µM

Question: And the IC50 (Bel-7402)?
Answer: 9.4 µM

Question: With `C=C1C(=O)O[C@H]2[C@H]1CC/C(COC(=O)Cn1cc(F)c(=O)n(Cc3ccc(Br)cc3)c1=O)=C\CC[C@@]1(C)O[C@@H]21` as the molecule, how does the IC50 (Bel7402/5-FU [1]) read?
Answer: 3.24 µM

Question: What about the IC50 (Bel-7402) of the same molecule?
Answer: 2.67 µM

Question: Which results are given for `C=C1C(=O)O[C@H]2[C@H]1CC/C(Cn1cc(Cn3cc(F)c(=O)n(Cc4ccccc4)c3=O)nn1)=C\CC[C@@]1(C)O[C@@H]21`?
Answer: IC50 (Bel7402/5-FU [1]): 8.84 µM; IC50 (Bel-7402): 9.16 µM

Question: Which IC50 (Bel-7402) does the source give for `C=C1C(=O)O[C@H]2[C@H]1CC/C(COC(=O)Cn1cc(F)c(=O)n(Cc3ccc(F)cc3)c1=O)=C\CC[C@@]1(C)O[C@@H]21` here?
Answer: 2.73 µM

Question: Which results are given for `C=C1C(=O)O[C@H]2[C@H]1CC/C(COC(=O)Cn1cc(F)c(=O)n(CCC)c1=O)=C\CC[C@@]1(C)O[C@@H]21`?
Answer: IC50 (Bel7402/5-FU [1]): 9.11 µM; IC50 (Bel-7402): 8.58 µM

Question: With `C=C1C(=O)O[C@H]2[C@H]1CC/C(COC(=O)Cn1cc(F)c(=O)n(Cc3ccc([N+](=O)[O-])cc3)c1=O)=C\CC[C@@]1(C)O[C@@H]21` as the molecule, how does the IC50 (Bel7402/5-FU [1]) read?
Answer: 4.34 µM

Question: And the IC50 (Bel-7402)?
Answer: 4.07 µM

Question: For `COc1cccc2c1C(=O)c1c(O)c3c(c(O)c1C2=O)C[C@@](O)(C(=O)CO)C[C@@H]3O[C@H]1C[C@H](N)[C@H](O)[C@H](C)O1` [DOXORUBICIN HYDROCHLORIDE], which IC50 (Bel7402/5-FU [1]) is on record?
Answer: 8.36 µM

Question: Which results are given for `C=C1C(=O)O[C@@H]2C3O[C@]3(C)CC/C=C(\C)CC[C@@H]12` (stereo partly drawn)?
Answer: viability at 5 µM (Bel7402/5-FU [2]): 94.3%; IC50 (Bel7402/5-FU [1]): 13 µM; Activity (Bel7402/5-FU [3]): 2.52%; Activity (Bel7402/5-FU [4]): 1.75%; Activity (Bel7402/5-FU [5]): 1.29%; IC50 (Bel-7402): 8.62 µM

Question: What does the source list for `C=C1C(=O)O[C@H]2[C@H]1CC/C(COC(=O)CCC(=O)OCn1cc(F)c(=O)[nH]c1=O)=C\CC[C@@]1(C)O[C@@H]21`?
Answer: IC50 (Bel7402/5-FU [1]): > 20 µM; IC50 (Bel-7402): > 20 µM

Question: For `C=C1C(=O)O[C@H]2[C@H]1CC/C(COC(=O)Cn1cc(F)c(=O)n(Cc3ccc(Cl)cc3)c1=O)=C\CC[C@@]1(C)O[C@@H]21`, which IC50 (Bel7402/5-FU [1]) is on record?
Answer: 2.42 µM

Question: And the IC50 (Bel-7402)?
Answer: 2.56 µM

Question: With `C=C1C(=O)O[C@H]2[C@H]1CC/C(Cn1cc(Cn3cc(F)c(=O)[nH]c3=O)nn1)=C\CC[C@@]1(C)O[C@@H]21` as the molecule, how does the IC50 (Bel7402/5-FU [1]) read?
Answer: > 20 µM

Question: And the IC50 (Bel-7402)?
Answer: > 20 µM

Question: For `C=C1C(=O)O[C@H]2[C@H]1CC/C(COC(=O)CCC(=O)N1CCN(C(=O)Cn3cc(F)c(=O)n(Cc4ccccc4)c3=O)CC1)=C\CC[C@@]1(C)O[C@@H]21`, which IC50 (Bel7402/5-FU [1]) is on record?
Answer: > 20 µM

Question: And the IC50 (Bel-7402)?
Answer: > 20 µM

Question: For `C=C1C(=O)O[C@H]2[C@H]1CC/C(COC(=O)Cn1cc(F)c(=O)n(Cc3cc(F)ccc3F)c1=O)=C\CC[C@@]1(C)O[C@@H]21`, which IC50 (Bel7402/5-FU [1]) is on record?
Answer: 4.61 µM

Question: What about the IC50 (Bel-7402) of the same molecule?
Answer: 3.06 µM

Question: Which results are given for `C=C1C(=O)O[C@H]2[C@H]1CC/C(COC(=O)CCC(=O)NCCCCCCNC(=O)Cn1cc(F)c(=O)[nH]c1=O)=C\CC[C@@]1(C)O[C@@H]21`?
Answer: IC50 (Bel7402/5-FU [1]): > 20 µM; IC50 (Bel-7402): > 20 µM

Question: Which viability at 5 µM (Bel7402/5-FU [2]) does the source give for `O=c1[nH]cc(F)c(=O)[nH]1` [FLUOROURACIL] here?
Answer: 27.4%

Question: And the IC50 (Bel7402/5-FU [1])?
Answer: > 400 µM

Question: And the Activity (Bel7402/5-FU [3])?
Answer: 0.073%

Question: And the Activity (Bel7402/5-FU [4])?
Answer: 1.85%

Question: What about the Activity (Bel7402/5-FU [5]) of the same molecule?
Answer: 2.164%

Question: And the IC50 (Bel-7402)?
Answer: 7.36 µM

Question: Which results are given for `C=C1C(=O)O[C@H]2[C@H]1CC/C(COC(=O)Cn1cc(F)c(=O)[nH]c1=O)=C\CC[C@@]1(C)O[C@@H]21`?
Answer: IC50 (Bel7402/5-FU [1]): > 20 µM; IC50 (Bel-7402): > 20 µM

Question: With `C=C1C(=O)O[C@H]2[C@H]1CC/C(COC(=O)Cn1cc(F)c(=O)n(Cc3ccccc3F)c1=O)=C\CC[C@@]1(C)O[C@@H]21` as the molecule, how does the IC50 (Bel7402/5-FU [1]) read?
Answer: 3.83 µM

Question: And the IC50 (Bel-7402)?
Answer: 3.77 µM

Question: Which results are given for `C=C1C(=O)O[C@H]2[C@H]1CC/C(COC(=O)Cn1cc(F)c(=O)n(Cc3ccc(F)cc3F)c1=O)=C\CC[C@@]1(C)O[C@@H]21`?
Answer: IC50 (Bel7402/5-FU [1]): 5.01 µM; IC50 (Bel-7402): 3.67 µM

Question: With `C/C1=C\CC[C@@]2(C)O[C@H]2[C@H]2OC(=O)[C@@H](CN(C)C)[C@@H]2CC1` as the molecule, how does the bioavailability [6] read?
Answer: 70%

Question: And the bioavailability [7]?
Answer: 70%

Question: For `C=C1C(=O)O[C@H]2[C@H]1CC/C(COC(=O)Cn1cc(F)c(=O)n(Cc3ccc(F)c(F)c3)c1=O)=C\CC[C@@]1(C)O[C@@H]21`, which IC50 (Bel7402/5-FU [1]) is on record?
Answer: 4.48 µM

Question: What about the IC50 (Bel-7402) of the same molecule?
Answer: 2.7 µM

Question: For `C=C1C(=O)O[C@H]2[C@H]1CC/C(COC(=O)Cn1cc(F)c(=O)n(Cc3ccccc3)c1=O)=C\CC[C@@]1(C)O[C@@H]21`, which IC50 (Bel7402/5-FU [1]) is on record?
Answer: 4.27 µM

Question: And the IC50 (Bel-7402)?
Answer: 3.98 µM

Question: Which IC50 (Bel7402/5-FU [1]) does the source give for `C=C1C(=O)O[C@H]2[C@H]1CC/C(Cn1cc(Cn3cc(F)c(=O)n(Cc4ccc(F)cc4)c3=O)nn1)=C\CC[C@@]1(C)O[C@@H]21` here?
Answer: 4.86 µM

Question: What about the IC50 (Bel-7402) of the same molecule?
Answer: 4.91 µM

Question: For `C=C1C(=O)O[C@H]2[C@H]1CC/C(COC(=O)Cn1cc(F)c(=O)n(Cc3cccc(F)c3)c1=O)=C\CC[C@@]1(C)O[C@@H]21`, which IC50 (Bel7402/5-FU [1]) is on record?
Answer: 3.7 µM

Question: What about the IC50 (Bel-7402) of the same molecule?
Answer: 2.53 µM

— ChEMBL document CHEMBL4311977, “Design and synthesis of parthenolide and 5-fluorouracil conjugates as potential anticancer agents against drug resistant hepatocellular carcinoma” (Eur J Med Chem, 2019)
